Results from different studies.
Each line is one published result; the experiments were not run side by side.
Effect on: cell growth or viability

With `CC(C)C[C@H](NC(=O)[C@H](Cc1ccccc1)NC(=O)c1cnccn1)B(O)O` the IC50 was 0.0093 µM (NCI-H292; ATP luminescence).
`O=C1/C(=C/c2cc(O)c(O)c(O)c2)Oc2ccccc21` has an IC50 of 23 µg/mL (HEK-293T; ATP luminescence; 24 h).
`COC(=O)CN=c1scc(-c2ccccc2)n1-c1ccccc1C` gave an IC50 of greater than 100 µM (PANC-03-27; MTT; 72 h).
`CCCCNS(=O)(=O)c1ccc(-c2ccc3oc(C(=O)c4cc(O)c(O)c(O)c4)cc3c2)cc1` gave an IC50 of 15 µg/mL (HEK-293T; ATP luminescence; 24 h).
The IC50 of `CC(=O)Oc1ccc2c(c1)C(C)=CC(C)(C)N2Cc1ccccc1` is reported as 25 µM (Huh-7; MTT; 72 h).
For `CC[C@@H](C)[C@H](N)C(=O)N1Cc2ccccc2C1`, the IC50 was greater than 60 µM (TF-1; ATP luminescence; 48 h).
For `C=CC(=O)Nc1cc(Nc2nccc(-c3cn(C)c4ccccc34)n2)c(OC)cc1N(C)CCN(C)C`, the IC50 was 0.249 µM (A-431; ATP luminescence; 72 h).
`O=c1[nH]cc(S(=O)(=O)Nc2cccc(-c3nnc(-c4cccc(Cl)c4)o3)c2)c(=O)[nH]1` has an IC50 of 3.81 µM (NCI-H292; MTT; 24 h).
For `Cc1ccc2nc(-c3ccccc3O)[nH]c2c1`, the IC50 was 26.1 µM (HepG2; MTT; 48 h).
`[Cl-].[Cl-].[Ti+4].c1cc[cH-]c1.c1cc[cH-]c1` gave an IC50 of greater than 200 µM (HEK-293T; XTT; 72 h).
`COC(=O)CN=c1scc(-c2ccccc2)n1-c1ccc(Cl)cc1` has an IC50 of 22.1 µM (PANC-03-27; MTT; 72 h).
`CCN(c1nc(N)c(C(=O)N=C(N)N)nc1Cl)C(C)C` gave an IC50 of 160 µM (A-431; MTT; 3 h).
For `Cc1[nH]c(/C=C2\C(=O)Nc3ccc(S(=O)(=O)N(C)c4cccc(Cl)c4)cc32)c(C)c1C(=O)N1CCN(C)CC1`, the IC50 was 3.85 µM (human Myoblast; 72 h).
For `O=C(CNC(=O)c1cccc2ccccc12)Nc1ccccc1Oc1cccc(O)c1`, the IC50 was 0.192 µM (SK-N-AS).
The IC50 of `O=C(NCc1ccc(CO)cc1)c1c[nH]c2ccc(Cl)cc12` is reported as 17 µM (SK-N-BE(2)-C; MTT).
The IC50 of `N[C@@H](CC(=O)N1CCN(C(c2ccc(F)cc2)c2ccc(F)cc2)CC1)C(=O)N1Cc2ccccc2C1` is reported as 28.8 µM (TF-1; ATP luminescence; 48 h).
`O=C1/C(=C/c2cc(O)c(O)c(O)c2)Oc2cccc(O)c21` has an IC50 of greater than 32 µg/mL (HEK-293T; ATP luminescence; 24 h).
With `COc1cc([C@@H]2c3cc4c(cc3[C@@H](O[C@@H]3O[C@@H]5CO[C@@H](C)O[C@H]5[C@H](O)[C@H]3O)[C@H]3COC(=O)[C@H]23)OCO4)cc(OC)c1O` the IC50 was 42.2 µM (CCD-18Co; MTS; 72 h).
For `COC(=O)CN=c1scc(-c2ccccc2)n1-c1ccccc1[N+](=O)[O-]`, the IC50 was 25.5 µM (PANC-03-27; MTT; 72 h).
For `COc1ccc(C[C]2([Ti+2][C]3(Cc4ccc(OC)cc4)C=CC=C3)C=CC=C2)cc1.[Cl-].[Cl-]`, the IC50 was greater than 200 µM (HEK-293T; XTT; 72 h).
The IC50 of `COC1=C2C[C@@H](C)C[C@H](OC)[C@H](O)[C@@H](C)/C=C(\C)[C@H](OC(N)=O)[C@@H](OC)/C=C\C=C(/C)C(=O)NC(=CC1=O)C2=O` is reported as 0.048 µM (A-431; MTT).
For `COc1cc([C@@H]2c3cc4c(cc3[C@@H](O[C@@H]3O[C@@H]5CO[C@@H](C)O[C@H]5[C@H](O)[C@H]3O)[C@H]3COC(=O)[C@H]23)OCO4)cc(OC)c1O`, the IC50 was 43.7 µM (CCD-18Co; MTS; 48 h).
The IC50 of `COc1cc(N2CCC(N3CCN(C)CC3)CC2)ccc1Nc1ncc(Cl)c(Nc2ccccc2S(=O)(=O)C(C)C)n1` is reported as 0.45 µM (human Myoblast; 72 h).
The IC50 of `O=C(CNC(=O)c1cccc2ccccc12)Nc1ccccc1Oc1ccc(O)cc1` is reported as 0.156 µM (SK-N-AS).
With `COC(=O)CN=c1scc(-c2ccccc2)n1-c1ccccc1OC` the IC50 was 13.5 µM (PANC-03-27; MTT; 72 h).
`COc1cc(Nc2nccc(-c3cnn4nc(OC)ccc34)n2)cc(C(F)(F)F)c1` has an IC50 of 0.71 µM (NCI-H2009; ATP luminescence).
For `Cc1cc(Nc2ncc(Cl)c(Nc3ccccc3S(=O)(=O)C(C)C)n2)c(OC(C)C)cc1C1CCNCC1`, the IC50 was 1.84 µM (human Myoblast; 72 h).
`O=C(Nc1ccccc1CO)c1c[nH]c2ccc(Cl)cc12` has an IC50 of 13 µM (SK-N-BE(2)-C; MTT).
`O=C(CNC(=O)c1cccc2ccccc12)Nc1ccccc1Oc1ccccc1` has an IC50 of 0.107 µM (SK-N-AS).
`O=C(c1cc(O)c(O)c(O)c1)c1cc2cc(-c3ccc(CO)cc3)ccc2o1` gave an IC50 of 1 µg/mL (HEK-293T; ATP luminescence; 72 h).
With `COc1cccc(Oc2ccccc2NC(=O)CNC(=O)c2cccc3ccccc23)c1` the IC50 was 0.125 µM (SK-N-AS).
For `Cc1cc(NC(=O)c2cccc3cc(-c4cccc5[nH]nc(N)c45)ccc23)ccc1F`, the IC50 was greater than 20 µM (D283; CCK-8; 72 h).
